ChEMBL document CHEMBL1137580, “Synthesis, potency, and in vivo profiles of quinoline containing histamine H3 receptor inverse agonists” (J Med Chem, 2007)
Calls of active or inactive are those of the source. No cut-off for these calls is given here.

Tests used:
[1] = Protein binding in monkey plasma; format: ADME, cell-free, Macaca mulatta; conditions: rhesus monkey, read-out: PPB (converted)
[2] = Protein binding in rat plasma; format: ADME, cell-free; conditions: read-out: PPB (converted)
[3] = Ratio of drug level in brain to blood in rat at 1 mg/kg, iv; format: ADME, organism-based; set-up: dose 1 mg/kg, route intravenous
Summary of the method: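 Rats given 1 mg/kg i.v.; brain and plasma concentrations measured 1 h after dosing by HPLC-MS, and the brain-to-plasma ratio was taken from these; n ≥ 3 animals.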

[4] = Half life in rat at 1 mg/kg, iv; format: ADME, organism-based; set-up: dose 1 mg/kg, route intravenous; conditions: in vivo
[5] = system: Rattus norvegicus; test: Volume of distribution in rat at 1 mg/kg, iv; format: ADME, organism-based; set-up: dose 1 mg/kg, route intravenous; conditions: in vivo
[6] = Clearance in rat at 1 mg/kg, iv; format: ADME, organism-based; set-up: dose 1 mg/kg, route intravenous; conditions: in vivo
[7] = Oral bioavailability in rat at 1 mg/kg; format: ADME, organism-based; conditions: in vivo
Summary of the method: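 Oral dosing in rats at 1 mg/kg, n = 3 animals; F (%) given as mean, SEM <20% of mean unless stated.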

[8] = system: Brain; test: Drug level in rat brain at 1 mg/kg, iv; format: ADME, organism-based; set-up: dose 1 mg/kg, route intravenous; conditions: in vivo
Summary of the method: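 Rats dosed i.v. at 1 mg/kg; brain concentration measured 1 h post-dose by HPLC-MS; n ≥ 3, SEM <11% of mean unless stated.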

[9] = Protein binding in dog plasma; format: ADME, cell-free, Canis lupus familiaris; conditions: read-out: PPB (converted)
[10] = system: Rattus norvegicus; test: Memory enhancing effect in ip dosed adult rat by social recognition memory method; format: functional, organism-based
Summary of the method: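 Adult rat explores a juvenile 5 min, separated 2 h, re-exposed 5 min; compound or saline i.p. right after first exposure; investigation ratio (second/first time); ciproxifan 1 mg/kg standard; n ≥ 12, Dunnett's post hoc, P < 0.05; efficacious doses in mg/kg.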

[11] = system: Brain; test: Drug level in mouse brain at 1 mg/kg, ip; format: ADME, organism-based; set-up: dose 1 mg/kg, route intraperitoneal; conditions: in vivo
Summary of the method: (§1)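 Mice dosed i.p. at 1 mg/kg; brain and blood sampled 1 h after dosing, concentrations by HPLC-MS; n ≥ 3, SEM <11% of mean unless stated.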

[12] = Ratio of drug level in brain to blood in mouse at 1 mg/kg, ip; format: ADME, organism-based; set-up: dose 1 mg/kg, route intraperitoneal; summary of the method: as §1
[13] = system: Rattus norvegicus; test: Memory enhancing effect in ip dosed adult rat by five trial inhibitory avoidance method; format: functional, organism-based
[14] = system: Rattus norvegicus; test: Memory enhancing effect in ip dosed rat by five trial inhibitory avoidance method at 3 mg/kg; format: functional, organism-based; set-up: dose 3 mg/kg

| Structure (SMILES) | fraction unbound [1] | fraction unbound [2] | Kp [3] | half-life [4] [h] | Vbeta [5] [L/kg] | clearance [6] [mL/min/kg] | bioavailability [7] [%] | Drug uptake [8] [ng/g] | fraction unbound [9] | Activity [10] | Drug uptake [11] [ng/g] | Kp [12] | Activity [13] | Activity [14] |
| --- | --- | --- | --- | --- | --- | --- | --- | --- | --- | --- | --- | --- | --- | --- |
| Cc1nc2ncccc2cc1-c1ccc2cc(CCN3CCC[C@H]3C)ccc2n1 | 0.5 | 0.39 | 0.4 | 2 | 9.2 | 42.3 | 30 | 50 | 0.57 | Active |  |  |  |  |
| CCOc1ccc(-n2ncc(-c3ccc4cc(CCN5CCC[C@H]5C)ccc4n3)c2C)nn1 | 0.21 | 0.11 |  | 8.3 | 7.4 | 8.83 | 70 |  |  | Active | 3242 | 42 | Active | Active |
| Cc1nc(N2CCCC2)ncc1-c1ccc2cc(CCN3CCC[C@H]3C)ccc2n1 |  |  |  | 4 | 8.5 | 24.2 | 98 |  |  | Active | 718 | 16 |  |  |
| O=C(c1ccc(OCCCc2c[nH]cn2)cc1)C1CC1 |  |  |  |  |  |  |  |  |  | Active |  |  |  |  |
